Test results: the RNAGym collection of RNA variant scans (doi:10.1126/science.aae0568)
Variants at the floor of the assay were thinned out.

B1: tRNA (parent)
chain: GUUCCGUUGGCGUAAUGGUAACGCGUCUCCCUCCUAAGGAGAAGACUGCGGGUUCGAGUCCCGUACGGAACG

Variants of: B1
Test: yeast fitness relative to wild type (ratio to wild type); higher = fitter; tRNA-Arg(CCU), competitive growth, 37 C, YPD
Procedure, shortened: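 Variants of the tRNA-Arg(CCU) gene were chemically synthesised with a 3% per-site mutation rate across 69 sites and placed at the native genomic locus in Saccharomyces cerevisiae. Six parallel replicates of the pooled strains were competed in YPD at 37°C for 24 hours, and gene amplicons from the start and end populations were read by 100-nucleotide paired-end sequencing. Darwinian fitness relative to wild type was derived from changes in genotype frequencies. Genotypes required ≥ 100 starting reads, and estimates < 0.5 were set to 0.5.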

Row | Variant | yeast fitness
1 | GUUCCGUUGGCGUAAUGGUAAAGCGUCUCCCUCCUAAGGAGAAGACUGCGGGUUCGAAUCCCGUACGGAACG [C22A G58A] | 0.866
2 | GUUCCGUUGGCGUAAUGGUAAAGCGUCUCCCUCCUAAGGAGAAGACUGCGGGUUCGAGUCCCAUACGGAACG [C22A G63A] | 0.983
3 | GUUCCGUUGGCGUAAUGGUAAAGCGUCUCCCUCCUAAGGAGAAGACUGCGGGUUCGAGUCCCGUACUGAACG [C22A G67U] | 0.774
4 | GUUCCGUUGGCGUAAUGGUAAAGCGCCUCCCUCCUAAGGAGAAGACCGCGGGUUCGAGUCCCGUACGGAACG [C22A U26C U47C] | 0.541
5 | GUUCCGUUGGCGUAAUGGUAAAGCGUCCCCCUCCUAAGGAGGAGACAGCGGGUUCGAGUCCCGUACGGAACG [C22A U28C A42G U47A] | 0.64
6 | GUUCCGUUGGCGUAAUGGUAAAGCGUCGCCGUCCUAAGGAGUAGACUGCGGGUUCGAGUCUCGUACGGAACG [C22A U28G C31G A42U C61U] | ≤ 0.5
7 | GUUCCGUUGGCGUAAUGGUAAAGCGUCGCCCUCCUAAGGAGAAGACUGCGGGUUCGACUCCCGUACGGAACG [C22A U28G G58C] | ≤ 0.5
8 | GUUCCGUUGGCGUAAUGGUAAAGCGUCGCCCUCCUAAGGAGAAGACUGCGGGUUCGAGUCCCGUACUGAACG [C22A U28G G67U] | ≤ 0.5
9 | GUUCCGUUGGCGUAAUGGUAAAGCGUCUCCCAUCUAAGAAGACGACUGCGGGUUCGAGUCCCGUACGGCACG [C22A U32A C33U G39A A43C A69C] | ≤ 0.5
10 | GUUCCGUUGGCGUAAUGGUAAAGCGUCUCCCCCCUAAGGAGAAGACUGCGGGUUCGAGUCCCGUACGGAACG [C22A U32C] | 0.869
11 | GUUCCGUUGGCGUAAUGGUAAAGCGUCUCCCUCCAAAGGAGAAGACUGCGGGUUCGAGUCCCGUACGGAACG [C22A U35A] | 0.603
12 | GUUCCGUUGGCGUAAUGGUAAAGCGUCUCCCUCCUAAGGAGAAGACAGCGGGUUCGAGUCCCGUACGGAACG [C22A U47A] | 0.629
13 | GUUCCGUUGGCGUAAUGGUAAAGCGUCUCCCUCCUAAGGAGAAGACAGCGGGUUCGAGUCCCGUACGGAGCG [C22A U47A A70G] | 0.577
14 | GUUCCGUUGGCGUAAUGGUAAAGCGUCUCCCUCCUAAGGAGAAGACAGCGGGUUCGAGUCCCGUAAGGAACG [C22A U47A C66A] | ≤ 0.5
15 | GUUCCGUUGGCGUAAUGGUAAAGCGUCUCCCUCCUAAGGAGAAGACAGCGGGUUCGAGUCCCCUACGGAACG [C22A U47A G63C] | ≤ 0.5
16 | GUUCCGUUGGCGUAAUGGUAAAGCGUCUCCCUCCUAAGGAGAAGACUGCGGGGUCCAGUCCCGUACCGAACG [C22A U53G G56C G67C] | ≤ 0.5
17 | GUUCCGUUGGCGUAAUGGUAAAGCGUCUCCCUCCUAAGGAGAAGACUGCGGGUUCGAGCCCCGUACGGAACG [C22A U59C] | 0.814
18 | GUUCCGUUGGCGUAAUGGUAAGGCGUCUCCCUCCUAAGGAGAAGACUGCGGGUUCGAGUCCCGUACGGAACG [C22G] | 0.988
19 | GUUCCGUUGGCGUAAUGGUAAGGCGUCUCCCUCCUCAGGAGAAGACUGCGGGUUCGAGUCCCGUACGGAACG [C22G A36C] | 0.585

Row | Variant | yeast fitness
20 | GUUCCGUUGGCGUAAUGGUAAGGCGUCUCCCUCCUCAGGAGAAGACUACGGGUUCGAGUCACGUAUGGAACG [C22G A36C G48A C61A C66U] | ≤ 0.5
21 | GUUCCGUUGGCGUAAUGGUAAGGCGUCUCCCUCCUCAGGAGAAGACUGCGGGUCUGAGUACGGUACGGUACG [C22G A36C U54C C55U C60A C62G A69U] | ≤ 0.5
22 | GUUCCGUUGGCGUAAUGGUAAGGCGUCUCCCUCCUGCGGAGAAGAAUGGGGGUUCGAGUCCCGUACGGAACG [C22G A36G A37C C46A C49G] | ≤ 0.5
23 | GUUCCGUUGGCGUAAUGGUAAGGCGUCUCCCUCCUGGGGAGAAGACUGCGGGUUCGAGUGCCGUACGGGACG [C22G A36G A37G C60G A69G] | ≤ 0.5
24 | GUUCCGUUGGCGUAAUGGUAAGGCGUCUCCCUCCUGAGGAGGAGACUGCGGGUUCGAGUCCCGUACGGAACG [C22G A36G A42G] | 0.605
25 | GUUCCGUUGGCGUAAUGGUAAGGCGUCUCCCUCCUGAGGAGAAGAUUGCGGGUUCGAGUCCCGUACGGAACG [C22G A36G C46U] | 0.709
26 | GUUCCGUUGGCGUAAUGGUAAGGCGUCUCCCUCCUGAGGAGAAGACUGCGGGUUGGAGUCCCGUACGGAACG [C22G A36G C55G] | ≤ 0.5
27 | GUUCCGUUGGCGUAAUGGUAAGGCGUCUCCCUCCUACGGAGGAGACUGCGGGUUCGAGUCCCGUACGGAACG [C22G A37C A42G] | ≤ 0.5
28 | GUUCCGUUGGCGUAAUGGUAAGGCGUCUCCCUCCUAGGGAGAAGACUGCGGGUUCGAGUCCCGUACGGAACG [C22G A37G] | 0.697
29 | GUUCCGUUGGCGUAAUGGUAAGGCGUCUCCCUCCUAUGGAGAUGACUGCGGGUUCGAGUCCCGUACGGAACG [C22G A37U A43U] | 0.502
30 | GUUCCGUUGGCGUAAUGGUAAGGCGUCUCCCUCCUAUGGAGAUGACUGCGGGUUCGAGUCCCGUCCGGAACG [C22G A37U A43U A65C] | ≤ 0.5
31 | GUUCCGUUGGCGUAAUGGUAAGGCGUCUCCCUCCUAUGGAGAAGACUGCGGGUUCGCGUCCCGUACGGAACG [C22G A37U A57C] | ≤ 0.5
32 | GUUCCGUUGGCGUAAUGGUAAGGCGUCUCCCUCCUAAGGUGACGACUGCGGGUUCGAGUCCCGUACGGAACG [C22G A40U A43C] | 0.698
33 | GUUCCGUUGGCGUAAUGGUAAGGCGUCUCCCUCCUAAGGUGAUGACUGCGGGUUCGAGUCCCGUACGGAACG [C22G A40U A43U] | 0.503
34 | GUUCCGUUGGCGUAAUGGUAAGGCGUCUCCCUCCUAAGGAGCAGACUGCGGGUUCGAGUCCCGUACGGAACG [C22G A42C] | 0.635
35 | GUUCCGUUGGCGUAAUGGUAAGGCGUCUCCCUCCUAAGGAGCAGACUGCGGGUUCGAGUCCCGUACGGAUCG [C22G A42C A70U] | 0.671
36 | GUUCCGUUGGCGUAAUGGUAAGGCGUCUCCCUCCUAAGGAGCAGACUGCGGGUUCGAGUCCCGUAGUGAACG [C22G A42C C66G G67U] | ≤ 0.5
37 | GUUCCGUUGGCGUAAUGGUAAGGCGUCUCCCUCCUAAGGAGUAGACUGCGGGUUCGAGUCCCCUACGGAACG [C22G A42U G63C] | ≤ 0.5
